Source: ChEMBL document CHEMBL1153848, “Design and synthesis of azolopyrimidoquinolines, pyrimidoquinazolines as anti-oxidant, anti-inflammatory and analgesic activities” (2009)
Active and inactive are the calls of the source.

What was measured:
[1] = Antioxidant activity in Sprague-Dawley rat erythrocytes assessed as peroxyl radical-induced hemolysis after 1 hr; format: functional, Erythrocyte
Kidney = assay: Antioxidant activity in Sprague-Dawley rat kidney assessed as inhibition of lipid peroxidation; format: functional, tissue-based
[2] = Antioxidant activity assessed as ABTS radical scavenging activity at 2 mM; format: functional
Summary of the method: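 ABTS radical scavenging, read as the fall in colour absorbance after MeOH/phosphate buffer (1:1) is added. % inhibition = (A_control − A_test)/A_control × 100. The negative control uses MeOH/phosphate buffer (1:1) in place of compound, the blank omits ABTS, and ascorbic acid is the positive control.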

Brain = assay: Antioxidant activity in Sprague-Dawley rat brain assessed as inhibition of lipid peroxidation; format: functional, tissue-based
Mus musculus [3] = assay: Central analgesic activity in Swiss albino mouse assessed as thermal stimuli reaction time at 20 mg/kg, po after 90 mins by hot plate method; format: functional
Summary of the method: (§1)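 Swiss mice of both sexes (25–30 g), six per group, on a hot plate held at 53 ± 0.5 °C. Latency was timed to hind-paw licking or jumping, with a 60 s cut-off. It was measured before dosing, then at 15, 30, 60 and 90 min after an oral aqueous suspension at 20 mg/kg. Controls were untreated; oral diclofenac sodium 20 mg/kg was the reference.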

Mus musculus [4] = assay: Peripheral analgesic activity in Swiss albino mouse assessed as protection against acetic acid-induced writhing response at 20 mg/kg, po administered 30 mins before acetic acid challenge measured after 1 hr relative to control; format: functional
Mus musculus [5] = assay: Peripheral analgesic activity in Swiss albino mouse assessed as protection against acetic acid-induced writhing response at 20 mg/kg, po administered 30 mins before acetic acid challenge measured after 2 hrs relative to control; format: functional
Rattus norvegicus [6] = assay: Antiinflammatory activity in Sprague-Dawley rat assessed as protection against carrageenan-induced hind paw edema at 20 mg/kg, po administered 1 hr before carrageenan challenge measured after 2 hrs; format: functional
Summary of the method: (§2)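 Adult female albino rats (150–180 g), fasted 18 h, six per group. Aqueous suspension in distilled water given orally at 20 mg/kg 1 h before subplantar injection of 0.1 mL 1% w/v carrageenan into the left hind paw. Vehicle controls got 0.5 mL water; diclofenac sodium 20 mg/kg po was the reference. Paw volume was measured by mercury plethysmometer before injection and hourly for 4 h. Inhibition = (Ec−Et)/Ec, with edema = (Vt−V0)/V0.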

Rattus norvegicus [7] = assay: Antiinflammatory activity in Sprague-Dawley rat assessed as protection against carrageenan-induced hind paw edema at 20 mg/kg, po administered 1 hr before carrageenan challenge measured after 1 hr; format: functional; summary of the method: as §2
Mus musculus [8] = assay: Central analgesic activity in Swiss albino mouse assessed as thermal stimuli reaction time at 20 mg/kg, po after 30 mins by hot plate method; format: functional; summary of the method: as §1
Mus musculus [9] = assay: Peripheral analgesic activity in Swiss albino mouse assessed as protection against acetic acid-induced writhing response at 20 mg/kg, po administered 30 mins before acetic acid challenge measured after 3 hrs relative to control; format: functional
Rattus norvegicus [10] = assay: Antiinflammatory activity in Sprague-Dawley rat assessed as protection against carrageenan-induced hind paw edema at 20 mg/kg, po administered 1 hr before carrageenan challenge measured after 3 hrs; format: functional; summary of the method: as §2
Mus musculus [11] = assay: Central analgesic activity in Swiss albino mouse assessed as thermal stimuli reaction time at 20 mg/kg, po after 60 mins by hot plate method; format: functional; summary of the method: as §1
Mus musculus [12] = assay: Peripheral analgesic activity in Swiss albino mouse assessed as protection against acetic acid-induced writhing response at 20 mg/kg, po administered 30 mins before acetic acid challenge measured after 30 mins relative to control; format: functional

Compound | Activity [1] | Activity (Kidney) | inhibition [2] | Activity (Brain) | Activity (Mus musculus [3]) | Activity (Mus musculus [4]) | Activity (Mus musculus [5]) | Activity (Rattus norvegicus [6]) | Activity (Rattus norvegicus [7]) | Activity (Mus musculus [8]) | Activity (Mus musculus [9]) | Activity (Rattus norvegicus [10]) | Activity (Mus musculus [11]) | Activity (Mus musculus [12])
COc1ccc(/C=c2\sc3nc4nc5c(c(-c6ccc(Cl)cc6)c4c(=O)n3c2=O)CCC/C5=C/c2ccc(Cl)cc2)cc1 | 4.54% | Active | 33.3% | Active | – | – | – | – | – | – | – | – | – | –
O=C([O-])Cc1ccccc1Nc1c(Cl)cccc1Cl.[Na+] [DICLOFENAC SODIUM] | – | – | – | – | 13.2 min | 55.2% | 62% | 60.3% | 52.4% | 10 min | 39% | 42% | 11.4 min | 46%
C/C(=N/O)c1sc2nc3nc4c(c(-c5ccc(Cl)cc5)c3c(=O)n2c1C)CCC/C4=C/c1ccc(Cl)cc1 | 7.22% | Active | 48.1% | Active | – | – | – | – | – | – | – | – | – | –
COc1ccc(NC2NC(SC)=Nc3nc4c(c(-c5ccc(Cl)cc5)c32)CCC/C4=C/c2ccc(Cl)cc2)cc1 (stereo not drawn) | – | Active | – | Active | 9.22 min | 52% | 49.3% | 42.3% | 39.8% | 8.62 min | 37.3% | 25.3% | 9.06 min | 41.5%
O=c1[nH]c(=S)[nH]c2nc3c(c(-c4ccc(Cl)cc4)c12)CCC/C3=C\c1ccc(Cl)cc1 | 8.33% | Active | 44.4% | Active | – | – | – | – | – | – | – | – | – | –
CN(C)c1ccc(/C=c2\sc3nc4nc5c(c(-c6ccc(Cl)cc6)c4c(=O)n3c2=O)CCC/C5=C/c2ccc(Cl)cc2)cc1 | 7.27% | Active | 37% | Active | – | – | – | – | – | – | – | – | – | –
O=C(CSc1nc2nc3c(c(-c4ccc(Cl)cc4)c2c(=O)[nH]1)CCC/C3=C/c1ccc(Cl)cc1)c1ccccc1 | 6.51% | Active | 33.3% | Active | – | – | – | – | – | – | – | – | – | –
CSc1nc2nc3c(c(-c4ccc(Cl)cc4)c2c(=O)n1C)CCC/C3=C/c1ccc(Cl)cc1 | 4.09% | Active | 31.5% | Active | – | – | – | – | – | – | – | – | – | –
CSc1nc2nc3c(c(-c4ccc(Cl)cc4)c2c(=O)[nH]1)CCC/C3=C/c1ccc(Cl)cc1 | 4.24% | Active | 33.3% | Active | 10.67 min | 52% | 55.5% | 56.2% | 50.1% | 8.42 min | 37.6% | 32.4% | 10.41 min | 50.4%
Nc1ccc(/C=C2/CCCc3c2nc2nc4sc5c(n4c(=O)c2c3-c2ccc(Cl)cc2)ONC5c2cccs2)cc1 (stereo not drawn) | 4.64% | Active | 29.6% | Active | – | – | – | – | – | – | – | – | – | –
CC(=O)CSc1nc2nc3c(c(-c4ccc(Cl)cc4)c2c(=O)[nH]1)CCC/C3=C/c1ccc(Cl)cc1 | 8.33% | Active | 35.2% | Active | – | – | – | – | – | – | – | – | – | –
NNc1nc2nc3c(c(-c4ccc(Cl)cc4)c2c(=O)[nH]1)CCC/C3=C/c1ccc(Cl)cc1 | – | Active | – | Active | – | – | – | – | – | – | – | – | – | –
COc1ccc(/C=C/C(=O)c2sc3nc4nc5c(c(-c6ccc(Cl)cc6)c4c(=O)n3c2C)CCC/C5=C/c2ccc(Cl)cc2)cc1 | 5.9% | Active | 22.2% | Active | – | – | – | – | – | – | – | – | – | –
CSC1=Nc2nc3c(c(-c4ccc(Cl)cc4)c2C(N2CCNCC2)N1)CCC/C3=C/c1ccc(Cl)cc1 (stereo not drawn) | – | Active | – | Active | 11.5 min | 50% | 49.4% | 52% | 43.1% | 7.93 min | 30.5% | 42% | 10.15 min | 49.5%
CC(=O)c1sc2nc3nc4c(c(-c5ccc(Cl)cc5)c3c(=O)n2c1C)CCC/C4=C/c1ccc(Cl)cc1 | 6.06% | Active | 40.7% | Active | 12 min | 49% | 53.1% | 44.2% | 46.7% | 7.54 min | 38.4% | 39.2% | 8.61 min | 43.5%
O=c1/c(=C/c2ccccc2)sc2nc3nc4c(c(-c5ccc(Cl)cc5)c3c(=O)n12)CCC/C4=C/c1ccc(Cl)cc1 | 5.75% | Active | 40.7% | Active | 11.08 min | 76% | 77.2% | 59.3% | 59.8% | 9.16 min | 60.3% | 42.3% | 10.78 min | 73.2%
CCSc1nc2nc3c(c(-c4ccc(Cl)cc4)c2c(=O)n1C)CCC/C3=C/c1ccc(Cl)cc1 | 5.3% | Active | 31.5% | Active | – | – | – | – | – | – | – | – | – | –
CCSc1nc2nc3c(c(-c4ccc(Cl)cc4)c2c(=O)n1CC)CCC/C3=C/c1ccc(Cl)cc1 | 30.75% | Active | 35.2% | Active | – | – | – | – | – | – | – | – | – | –
O=c1[nH]c(=S)[nH]c2c1C(c1ccc(Cl)cc1)C1=C(N2)/C(=C/c2ccc(Cl)cc2)CCC1 (stereo not drawn) | 12.72% | Active | 59.3% | Active | 11.67 min | 69% | 74.3% | 62% | 56.3% | 9.42 min | 47.3% | 40.2% | 10.41 min | 60.4%
CCSc1nc2nc3c(c(-c4ccc(Cl)cc4)c2c(=O)[nH]1)CCC/C3=C/c1ccc(Cl)cc1 | 5.6% | Active | 37% | Active | – | – | – | – | – | – | – | – | – | –
O=c1c2c(-c3ccc(Cl)cc3)c3c(nc2nc2sc4c(n12)ONC4c1ccccc1)/C(=C\c1ccc(Cl)cc1)CCC3 (stereo not drawn) | 9.39% | Active | 33.3% | Active | 12.68 min | 53% | 59.3% | 57.1% | 49.6% | 7.08 min | 36.5% | 34.8% | 9.52 min | 46.7%
COc1ccc(/C=C2\CCCC3=C2Nc2[nH]c(=S)[nH]c(=O)c2C3c2ccc(OC)cc2)cc1 (stereo not drawn) | 8.18% | Active | 66.7% | Active | 11.88 min | 74% | 75.4% | 62.4% | 59.5% | 9.84 min | 58.2% | 46.5% | 11.62 min | 69%
COc1ccc(C2NOc3c2sc2nc4nc5c(c(-c6ccc(Cl)cc6)c4c(=O)n32)CCC/C5=C/c2ccc(Cl)cc2)cc1 (stereo not drawn) | 7.27% | Active | 24.1% | Active | – | – | – | – | – | – | – | – | – | –
Nc1ccc(/C=C2/CCCc3c2nc2nc4s/c(=C\c5cccs5)c(=O)n4c(=O)c2c3-c2ccc(N)cc2)cc1 | 6.36% | Active | 25.9% | Active | – | – | – | – | – | – | – | – | – | –
CSC1=Nc2nc3c(c(-c4ccc(Cl)cc4)c2C(N2CCOCC2)N1)CCC/C3=C/c1ccc(Cl)cc1 (stereo not drawn) | – | Active | – | Active | 11.12 min | 47% | 45.2% | 47.1% | 39.2% | 8.65 min | 27.8% | 37.3% | 10.98 min | 45.2%
